Data set [1] is described as follows: Selectivity index, ratio of CC50 for Wistar rat astrocytes to EC50 for human U87MG cells. A digest of the protocol:
(§1)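 Selectivity index is astrocyte CC50 divided by the glioma-line EC50, both from 72 h SRB assays. No index is given when astrocyte cytotoxicity could not be calculated at the highest concentration tested.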

The nature of data set [2]: Selectivity index, ratio of CC50 for Wistar rat astrocytes to EC50 for rat C6 cells. The method, boiled down:
as §1

For a further data set, the system named is U-87 MG. As to the kind of experiment: Antiproliferative activity against human U87MG cells assessed as cell growth inhibition measured after 72 hrs by SRB assay. It is filed as functional, cell-based, U-87MG ATCC. A digest of the protocol: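 U87MG human glioma cells grown in DMEM with 10% FBS at 37 °C, used up to 30 passages and treated at 40-50% confluence. Exposed to 0.1-100 µM for 72 h, with DMSO at most 0.1% final. TCA-fixed, stained with SRB, dye solubilized in Tris pH 10.5, read at 510 nm, expressed as % of DMSO controls. Mean ± SD of three independent assays.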

Data set [3] can be described thus: Cytotoxicity against Wistar rat astrocytes assessed as cell growth inhibition measured after 72 hrs by SRB assay. It is filed as cell-based, Astrocyte. A digest of the protocol:
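Primary astrocytes taken from the cortex of 2-day-old Wistar rats by mechanical dissociation, grown on poly-L-lysine in high-glucose DMEM and treated at 90% confluence (12-15 days). Exposed to 0.1-100 µM for 72 h, then SRB assay with absorbance read at 510 nm against DMSO controls. Mean ± SD of three independent assays.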

A short description of data set [4]: Selectivity index, ratio of CC50 for Wistar rat astrocytes to EC50 for human U-251 MG cells. The method, boiled down: as §1
The next data set has as its system U-251. In words: Antiproliferative activity against human U251MG cells assessed as cell growth inhibition measured after 72 hrs by SRB assay. It is filed as functional, cell-based. Conditions: U-251, 72 h.
For the next data set, the species on record is Rattus norvegicus. In words: Inhibition of TrxR in rat liver assessed as reduction in TNB formation using DTNB and NADPH as substrate at 100 uM preincubated with enzyme for 15 mins followed by NADPH addition by absorbance based analysis. Type of data set: tissue-based. A digest of the protocol: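 TrxR activity was measured at 37 °C in 100 mM potassium phosphate pH 7.0 with 2 mg/mL DTNB and 0.01 mg/mL enzyme. Enzyme was preincubated for 15 min with compound or DMSO, then the reaction was started with 0.2 mg/mL NADPH. TNB formation was followed at 412 nm (ε 13.6 mM-1 cm-1). Assays were run in duplicate, with enzyme-free blanks subtracted.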

Another data set has as its system C6. In words: Antiproliferative activity against rat C6 cells assessed as cell growth inhibition measured after 72 hrs by SRB assay. Type of data set: functional, cell-based. Conditions: C6, 72 h.

`O=C(/C=C/c1ccc([N+](=O)[O-])o1)c1ccc(N2CCNCC2)cc1`: the “Ratio CC50/EC50” value in data set [1] came to 9; in data set [2] it was 29.5; in data set [4], 2.6. In addition, the EC50 in the data set on U-87 MG was determined as 4.9 µM; in the data set with U-251, 16.7 µM; with C6 it was 1500 nM. Further, the CC50 at 72 h in data set [3] turned out to be 44.3 µM. Further, the inhibition in the data set listed under Rattus norvegicus came to 0%.

For the origin of these results see ChEMBL document CHEMBL4765251, “Efficient identification of novel anti-glioma lead compounds by machine learning models” (Eur J Med Chem, 2020).
